{"source": "ChEMBL document CHEMBL3286131", "about": "“Design, synthesis and systematic evaluation of cytotoxic 3-heteroarylisoquinolinamines as topoisomerases inhibitors” (Eur J Med Chem, 2014)", "key": {"[1]": {"assay": "Cytotoxicity against human MCF10A cells after 2 days", "assay_type": "cell-based, MCF-10A", "how_it_was_run": "(§1)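 Cells seeded at 2-4 × 10^4 per well in medium with 10% FBS and incubated overnight at 37 °C, 5% CO2. Graded compound concentrations added on day 2. CCK-8 reagent added on day 4 for a further 4 h, absorbance read at 450 nm. IC50 from a four-parameter logistic fit; mean ± S.D. of three experiments run in triplicate.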"}, "T47D": {"system": "T47D", "assay": "Cytotoxicity against human T47D cells after 2 days", "assay_type": "functional, cell-based", "how_it_was_run": "as §1"}, "DU-145": {"system": "DU-145", "assay": "Cytotoxicity against human DU145 cells after 2 days", "assay_type": "functional, cell-based", "how_it_was_run": "as §1"}, "[2]": {"assay": "Cytotoxicity against human HCT15 cells after 2 days", "assay_type": "functional, cell-based, HCT-15", "how_it_was_run": "as §1"}, "[3]": {"biological_target": "DNA topoisomerase 2-alpha (Homo sapiens) (UniProt P11388)", "sequence (P11388 whole entry)": "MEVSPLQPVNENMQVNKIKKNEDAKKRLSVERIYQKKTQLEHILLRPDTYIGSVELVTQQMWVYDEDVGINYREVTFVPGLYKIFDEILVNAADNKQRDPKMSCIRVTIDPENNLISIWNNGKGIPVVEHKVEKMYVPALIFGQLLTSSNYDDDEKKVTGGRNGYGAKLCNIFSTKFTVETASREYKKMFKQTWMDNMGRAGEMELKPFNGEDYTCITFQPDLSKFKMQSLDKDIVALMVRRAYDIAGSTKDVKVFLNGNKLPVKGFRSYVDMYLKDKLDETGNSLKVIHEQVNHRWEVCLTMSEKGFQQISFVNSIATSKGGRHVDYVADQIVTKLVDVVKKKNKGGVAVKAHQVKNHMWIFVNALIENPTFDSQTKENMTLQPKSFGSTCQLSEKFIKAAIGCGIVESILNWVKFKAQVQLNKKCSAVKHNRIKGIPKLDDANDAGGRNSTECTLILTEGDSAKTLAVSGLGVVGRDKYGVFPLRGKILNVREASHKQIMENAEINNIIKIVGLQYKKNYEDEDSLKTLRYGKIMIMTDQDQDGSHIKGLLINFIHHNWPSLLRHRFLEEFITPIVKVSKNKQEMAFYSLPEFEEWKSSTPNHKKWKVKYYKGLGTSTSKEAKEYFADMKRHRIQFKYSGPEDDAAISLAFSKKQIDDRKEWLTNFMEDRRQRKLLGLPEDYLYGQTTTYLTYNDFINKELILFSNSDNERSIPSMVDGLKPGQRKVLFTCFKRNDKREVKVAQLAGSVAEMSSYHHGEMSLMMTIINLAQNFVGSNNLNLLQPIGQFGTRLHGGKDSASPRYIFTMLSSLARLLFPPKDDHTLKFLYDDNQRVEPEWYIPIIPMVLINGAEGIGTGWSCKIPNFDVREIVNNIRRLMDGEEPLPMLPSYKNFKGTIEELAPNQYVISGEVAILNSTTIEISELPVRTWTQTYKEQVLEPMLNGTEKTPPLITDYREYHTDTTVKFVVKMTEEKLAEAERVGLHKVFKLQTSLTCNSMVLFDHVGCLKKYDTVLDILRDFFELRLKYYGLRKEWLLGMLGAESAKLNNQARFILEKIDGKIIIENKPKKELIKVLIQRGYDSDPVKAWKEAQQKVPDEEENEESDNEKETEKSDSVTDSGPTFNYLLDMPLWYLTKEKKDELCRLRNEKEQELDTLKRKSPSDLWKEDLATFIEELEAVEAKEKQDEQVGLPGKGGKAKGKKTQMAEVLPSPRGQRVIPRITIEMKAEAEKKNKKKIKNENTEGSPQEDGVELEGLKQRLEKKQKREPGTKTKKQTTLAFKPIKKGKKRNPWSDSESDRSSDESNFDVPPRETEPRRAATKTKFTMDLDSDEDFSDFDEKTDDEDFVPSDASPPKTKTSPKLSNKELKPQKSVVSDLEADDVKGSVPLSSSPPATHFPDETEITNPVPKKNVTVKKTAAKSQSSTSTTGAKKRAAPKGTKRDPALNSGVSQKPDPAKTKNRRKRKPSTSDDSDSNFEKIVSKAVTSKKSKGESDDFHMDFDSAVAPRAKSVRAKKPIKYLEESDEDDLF", "assay": "Inhibition of human DNA topoisomerase-2a-mediated relaxation of supercoiled DNA pBR322 at 100 uM after 4 hrs using ethidium bromide staining by agarose gel electrophoresis analysis", "how_it_was_run": "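Supercoiled pBR322 (200 ng) incubated with human topo IIα (1 unit) ± compound for 30 min at 30 °C. Buffer: 10 mM Tris-HCl pH 7.9, 50 mM NaCl, 50 mM KCl, 5 mM MgCl2, 1 mM EDTA, 1 mM ATP, BSA. Stopped with EDTA. 1% agarose gel run at 25 V for 4 h in TAE, ethidium bromide stain, supercoiled DNA quantified by UV imaging.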"}, "[4]": {"biological_target": "T1, DNA topoisomerase 1 (Homo sapiens) (UniProt P11387)", "T1 sequence (whole entry)": "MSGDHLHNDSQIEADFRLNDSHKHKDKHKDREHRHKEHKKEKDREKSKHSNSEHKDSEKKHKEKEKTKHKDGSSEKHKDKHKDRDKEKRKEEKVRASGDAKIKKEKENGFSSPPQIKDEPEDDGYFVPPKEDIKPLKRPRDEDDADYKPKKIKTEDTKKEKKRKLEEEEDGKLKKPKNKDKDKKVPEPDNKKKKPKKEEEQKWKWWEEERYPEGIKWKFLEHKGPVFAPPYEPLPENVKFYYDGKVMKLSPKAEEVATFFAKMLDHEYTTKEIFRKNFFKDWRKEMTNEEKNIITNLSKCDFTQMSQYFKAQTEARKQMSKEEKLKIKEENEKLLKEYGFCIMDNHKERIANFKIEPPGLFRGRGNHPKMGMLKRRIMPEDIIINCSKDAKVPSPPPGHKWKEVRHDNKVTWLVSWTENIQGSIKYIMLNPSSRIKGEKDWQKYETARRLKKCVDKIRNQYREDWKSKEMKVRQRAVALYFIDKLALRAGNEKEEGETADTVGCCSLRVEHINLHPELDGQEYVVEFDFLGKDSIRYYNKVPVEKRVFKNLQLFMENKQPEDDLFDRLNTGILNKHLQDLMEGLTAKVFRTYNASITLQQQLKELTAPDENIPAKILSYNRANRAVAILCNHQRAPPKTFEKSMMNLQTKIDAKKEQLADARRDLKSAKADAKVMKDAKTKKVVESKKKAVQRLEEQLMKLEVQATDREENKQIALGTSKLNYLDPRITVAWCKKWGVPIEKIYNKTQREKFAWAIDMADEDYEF", "assay": "Inhibition of recombinant human DNA topoisomerase-1-mediated relaxation of supercoiled DNA pBR322 at 100 uM after 7 hrs using ethidium bromide staining by agarose gel electrophoresis analysis", "how_it_was_run": "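pBR322 (100 ng) incubated with recombinant human topo I (0.4 units) ± compound for 30 min at 37 °C. Buffer: 10 mM Tris-HCl pH 7.9, 150 mM NaCl, 0.1% BSA, 1 mM spermidine, 5% glycerol. Quenched with sarcosyl stop solution. 1% agarose gel run at 15 V for 7 h in TAE, ethidium bromide stain, supercoiled DNA quantified under UV.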"}}, "note": "Values joined by “and” are separate entries in the source; they are usually repeats but may differ in a detail not shown here. Identical values can stand only once."}
{"smiles": "Cc1ccc2c(N3CCN(C)CC3)nc(-c3cccs3)cc2c1", "note": "[listing 1 of 2 here]", "values": [{"measurement": "IC50", "setting": "[1]; mcf-10a", "result": 14.9, "unit": "µM"}, {"measurement": "IC50", "setting": "T47D; t47d", "result": 18.4, "unit": "µM"}, {"measurement": "IC50", "setting": "DU-145; du-145", "result": 40, "unit": "µM"}, {"measurement": "IC50", "setting": "[2]; Homo sapiens, HCT-15, 48 h", "result": 3.19, "unit": "µM"}]}
{"smiles": "CCN1CCN(c2nc(-c3cccs3)cc3cc(C)ccc23)CC1", "note": "[listing 1 of 2 here]", "values": [{"measurement": "IC50", "setting": "[1]; Homo sapiens, MCF-10A, 48 h", "result": 28.9, "unit": "µM"}, {"measurement": "IC50", "setting": "T47D; t47d", "result": 17.7, "unit": "µM"}, {"measurement": "IC50", "setting": "DU-145; du-145", "result": 22.1, "unit": "µM"}, {"measurement": "IC50", "setting": "[2]; hct-15", "result": 4.4, "unit": "µM"}]}
{"smiles": "Cc1ccc2cc(-c3cccs3)nc(N3CCOCC3)c2c1", "note": "[listing 1 of 2 here]", "values": [{"measurement": "IC50", "setting": "[1]; Homo sapiens, MCF-10A, 48 h", "result": 35.6, "unit": "µM"}, {"measurement": "IC50", "setting": "T47D; Homo sapiens, T47D, 48 h", "result": 6.38, "unit": "µM"}, {"measurement": "IC50", "setting": "DU-145; Homo sapiens, DU-145, 48 h", "result": 47.3, "unit": "µM"}, {"measurement": "IC50", "setting": "[2]; Homo sapiens, HCT-15, 48 h", "result": 7.58, "unit": "µM"}]}
{"smiles": "CN1CCN(c2nc(-c3cccs3)cc3ccccc23)CC1", "values": [{"measurement": "IC50", "setting": "[1]; mcf-10a", "result": 18.1, "unit": "µM"}, {"measurement": "IC50", "setting": "T47D; Homo sapiens, T47D, 48 h", "result": 15.4, "unit": "µM"}, {"measurement": "IC50", "setting": "DU-145; Homo sapiens, DU-145, 48 h", "result": 40.2, "unit": "µM"}, {"measurement": "IC50", "setting": "[2]; hct-15", "result": 2.44, "unit": "µM"}]}
{"smiles": "Cc1ccc2c(N3CCCCC3)nc(-c3cccs3)cc2c1", "values": [{"measurement": "IC50", "setting": "T47D; t47d", "result": 8.03, "unit": "µM"}, {"measurement": "IC50", "setting": "[2]; hct-15", "result": 1.88, "unit": "µM"}]}
{"smiles": "c1csc(-c2cc3ccccc3c(N3CCCCC3)n2)c1", "values": [{"measurement": "IC50", "setting": "[1]; Homo sapiens, MCF-10A, 48 h", "result": "> 50", "unit": "µM"}, {"measurement": "IC50", "setting": "T47D; t47d", "result": 3.22, "unit": "µM"}, {"measurement": "IC50", "setting": "DU-145; Homo sapiens, DU-145, 48 h", "result": "> 50", "unit": "µM"}, {"measurement": "IC50", "setting": "[2]; hct-15", "result": 3.61, "unit": "µM"}]}
{"smiles": "Cc1ccc2cc(-c3cccs3)nc(N3CCN(C)CC3)c2c1", "note": "[listing 1 of 2 here]", "values": [{"measurement": "IC50", "setting": "[1]; Homo sapiens, MCF-10A, 48 h", "result": 11.6, "unit": "µM"}, {"measurement": "IC50", "setting": "T47D; t47d", "result": 1.96, "unit": "µM"}, {"measurement": "IC50", "setting": "DU-145; Homo sapiens, DU-145, 48 h", "result": 16.2, "unit": "µM"}, {"measurement": "IC50", "setting": "[2]; hct-15", "result": 1.64, "unit": "µM"}]}
{"smiles": "Cc1ccc2cc(-c3cccs3)nc(N3CCCN(C)CC3)c2c1", "values": [{"measurement": "inhibition", "setting": "[3]", "result": 8, "unit": "%"}, {"measurement": "IC50", "setting": "[1]; Homo sapiens, MCF-10A, 48 h", "result": 20.6, "unit": "µM"}, {"measurement": "IC50", "setting": "T47D; Homo sapiens, T47D, 48 h", "result": 1.32, "unit": "µM"}, {"measurement": "IC50", "setting": "DU-145; Homo sapiens, DU-145, 48 h", "result": 14.7, "unit": "µM"}, {"measurement": "inhibition", "setting": "[4]", "result": 18.3, "unit": "%"}, {"measurement": "IC50", "setting": "[2]; Homo sapiens, HCT-15, 48 h", "result": 1.5, "unit": "µM"}]}
{"smiles": "c1csc(-c2cc3ccccc3c(N3CCOCC3)n2)c1", "note": "[listing 1 of 2 here]", "values": [{"measurement": "IC50", "setting": "[1]; Homo sapiens, MCF-10A, 48 h", "result": "> 50", "unit": "µM"}, {"measurement": "IC50", "setting": "T47D; t47d", "result": 24.4, "unit": "µM"}, {"measurement": "IC50", "setting": "DU-145; du-145", "result": "> 50", "unit": "µM"}, {"measurement": "IC50", "setting": "[2]; hct-15", "result": 21.3, "unit": "µM"}]}
{"smiles": "Cc1ccc2c(N3CCN(C)CC3)nc(-c3cccs3)cc2c1", "note": "[listing 2 of 2 here]", "values": [{"measurement": "inhibition", "setting": "[3]", "result": 0, "unit": "%"}, {"measurement": "inhibition", "setting": "[4]", "result": "5.1% and 11.2%"}]}
{"smiles": "Cc1ccc2cc(-c3cccs3)nc(N3CCN(C)CC3)c2c1", "note": "[listing 2 of 2 here]", "values": [{"measurement": "IC50", "setting": "[1]; mcf-10a", "result": 20.9, "unit": "µM"}, {"measurement": "IC50", "setting": "T47D; Homo sapiens, T47D, 48 h", "result": 1.02, "unit": "µM"}, {"measurement": "IC50", "setting": "DU-145; du-145", "result": 24.7, "unit": "µM"}, {"measurement": "IC50", "setting": "[2]; Homo sapiens, HCT-15, 48 h", "result": 1.04, "unit": "µM"}]}
{"smiles": "CCN1CCN(c2nc(-c3cccs3)cc3ccc(C)cc23)CC1", "values": [{"measurement": "IC50", "setting": "[1]; mcf-10a", "result": 43.1, "unit": "µM"}, {"measurement": "IC50", "setting": "T47D; t47d", "result": 4.15, "unit": "µM"}, {"measurement": "IC50", "setting": "DU-145; Homo sapiens, DU-145, 48 h", "result": 29.4, "unit": "µM"}, {"measurement": "IC50", "setting": "[2]; hct-15", "result": 3.63, "unit": "µM"}]}
{"smiles": "c1csc(-c2cc3ccccc3c(N3CCOCC3)n2)c1", "note": "[listing 2 of 2 here]", "values": [{"measurement": "IC50", "setting": "T47D; Homo sapiens, T47D, 48 h", "result": 14.8, "unit": "µM"}, {"measurement": "IC50", "setting": "DU-145; Homo sapiens, DU-145, 48 h", "result": 47, "unit": "µM"}, {"measurement": "IC50", "setting": "[2]; Homo sapiens, HCT-15, 48 h", "result": 14.7, "unit": "µM"}]}
{"smiles": "Cc1ccc2cc(-c3cccs3)nc(N3CCCCC3)c2c1", "values": [{"measurement": "IC50", "setting": "[1]; Homo sapiens, MCF-10A, 48 h", "result": "> 50", "unit": "µM"}, {"measurement": "IC50", "setting": "T47D; t47d", "result": 7.38, "unit": "µM"}, {"measurement": "IC50", "setting": "DU-145; Homo sapiens, DU-145, 48 h", "result": "> 50", "unit": "µM"}, {"measurement": "IC50", "setting": "[2]; hct-15", "result": 3.74, "unit": "µM"}]}
{"smiles": "Cc1ccc2cc(-c3cccs3)nc(N3CCOCC3)c2c1", "note": "[listing 2 of 2 here]", "values": [{"measurement": "IC50", "setting": "[1]; mcf-10a", "result": 49.1, "unit": "µM"}, {"measurement": "IC50", "setting": "T47D; t47d", "result": 7.63, "unit": "µM"}, {"measurement": "IC50", "setting": "DU-145; du-145", "result": 48.3, "unit": "µM"}, {"measurement": "IC50", "setting": "[2]; hct-15", "result": 9.52, "unit": "µM"}]}
{"smiles": "CCN1CCN(c2nc(-c3cccs3)cc3cc(C)ccc23)CC1", "note": "[listing 2 of 2 here]", "values": [{"measurement": "inhibition", "setting": "[3]", "result": 0, "unit": "%"}, {"measurement": "inhibition", "setting": "[4]", "result": 0, "unit": "%"}]}
